# Test results taken from ChEMBL document CHEMBL2380280, “Xanthates and trithiocarbonates strongly inhibit carbonic anhydrases and show antiglaucoma effects in vivo” (J Med Chem, 2013).
# Calls of active or inactive are those of the source. The calls are words filed in the database; no cut-off is given here.
# Legend:
# Oryctolagus cuniculus [1] = test: Antiglaucoma activity in hypertensive New Zealand albino rabbit model assessed as decrease in carbomer-induced intraocular pressure at 2% administered to eye after 50 to 100 mins by tanometric analysis (reference value: 35 to 40 mmHg); type: functional
# Method in brief: (§1)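 Adult male New Zealand albino rabbits, 2−2.5 kg. Glaucoma induced by bilateral anterior-chamber injection of 0.1 mL 0.25% carbomer under im tiletamine/zolazepam plus xilazine anaesthesia. Once IOP was stably raised, drug was instilled into one eye and vehicle into the contralateral eye, three animals per drug. IOP was read by Tono-Pen tonometer after oxybuprocaine drops, before dosing and at 30, 60, 90, 120, 240 and 300 min.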
# Oryctolagus cuniculus [2] = test: Antiglaucoma activity in normotensive New Zealand rabbit model assessed as decrease in intraocular pressure at 2% administered to eye vitreous by tanometric analysis; type: functional
# Carbonic anhydrase 9 = Carbonic anhydrase 9 (Homo sapiens, UniProt Q16790); test: Inhibition of recombinant human CA9 transmembrane isoform preincubated for 15 mins by stopped-flow CO2 hydration assay
# Oryctolagus cuniculus [3] = test: Antiglaucoma activity in hypertensive New Zealand albino rabbit model assessed as decrease in carbomer-induced intraocular pressure at 2% administered to eye measured up to 200 to 250 mins by tanometric analysis; type: functional, organism-based; method in brief: as §1
# Oryctolagus cuniculus [4] = test: Antiglaucoma activity in hypertensive New Zealand albino rabbit model assessed as decrease in carbomer-induced intraocular pressure at 2% administered to eye after > 250 mins by tanometric analysis; type: functional, organism-based; method in brief: as §1
# Oryctolagus cuniculus [5] = test: Antiglaucoma activity in hypertensive New Zealand albino rabbit model assessed as decrease in carbomer-induced intraocular pressure at 2% administered to eye after 100 mins by tanometric analysis (reference value: 35 to 40 mmHg); type: functional; method in brief: as §1
# Carbonic anhydrase 12 = Carbonic anhydrase 12 (Homo sapiens, UniProt O43570); test: Inhibition of recombinant human CA12 transmembrane isoform preincubated for 15 mins by stopped-flow CO2 hydration assay
# Sequence of Carbonic anhydrase 12 (O43570 whole entry, canonical isoform): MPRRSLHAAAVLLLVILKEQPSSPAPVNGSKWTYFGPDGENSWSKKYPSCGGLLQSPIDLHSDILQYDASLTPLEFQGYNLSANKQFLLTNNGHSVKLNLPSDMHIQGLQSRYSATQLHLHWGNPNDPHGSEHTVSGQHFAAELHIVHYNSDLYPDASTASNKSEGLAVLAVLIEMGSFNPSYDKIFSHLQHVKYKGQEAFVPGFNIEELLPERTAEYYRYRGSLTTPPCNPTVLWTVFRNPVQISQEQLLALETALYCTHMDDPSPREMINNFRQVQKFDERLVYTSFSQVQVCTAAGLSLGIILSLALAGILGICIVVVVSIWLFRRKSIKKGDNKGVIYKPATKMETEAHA
# Carbonic anhydrase 1 = Carbonic anhydrase 1 (Homo sapiens, UniProt P00915); test: Inhibition of recombinant human CA1 cytosolic isoform preincubated for 15 mins by stopped-flow CO2 hydration assay
# Sequence of Carbonic anhydrase 1 (P00915 whole entry, canonical isoform): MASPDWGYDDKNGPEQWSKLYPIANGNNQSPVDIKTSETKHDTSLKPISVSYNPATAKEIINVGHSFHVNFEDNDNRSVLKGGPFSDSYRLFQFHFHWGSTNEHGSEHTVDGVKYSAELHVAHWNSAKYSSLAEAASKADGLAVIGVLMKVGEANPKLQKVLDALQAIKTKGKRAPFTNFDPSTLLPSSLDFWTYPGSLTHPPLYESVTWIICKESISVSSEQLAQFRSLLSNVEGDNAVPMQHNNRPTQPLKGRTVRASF
# Carbonic anhydrase 2 = Carbonic anhydrase 2 (Homo sapiens, UniProt P00918); test: Inhibition of recombinant human CA2 cytosolic isoform preincubated for 15 mins by stopped-flow CO2 hydration assay
# Oryctolagus cuniculus [6] = test: Antiglaucoma activity in normotensive New Zealand rabbit model assessed as decrease in intraocular pressure administered to eye vitreous by tanometric analysis; type: functional, organism-based
# Oryctolagus cuniculus [7] = test: Antiglaucoma activity in hypertensive New Zealand albino rabbit model assessed as decrease in carbomer-induced intraocular pressure at 2% administered to eye after 150 mins by tanometric analysis; type: functional, organism-based; method in brief: as §1
structure (smiles),measurement,setting,value
S=C([S-])OCCc1ccccn1.[K+],Activity,Oryctolagus cuniculus [1],4 mmHg
same,Activity,Oryctolagus cuniculus [2],1 mmHg
same,Ki,Carbonic anhydrase 9,4.3 nM
same,Activity,Oryctolagus cuniculus [3],Active
S=C(S)OCC12CC3CC(CC(C3)C1)C2,Ki,Carbonic anhydrase 9,776 nM
S=C([S-])OCC(c1ccccc1)c1ccccc1.[K+],Activity,Oryctolagus cuniculus [4],Active
same,Activity,Oryctolagus cuniculus [5],12 mmHg
same,Activity,Oryctolagus cuniculus [2],1 mmHg
same,Ki,Carbonic anhydrase 9,58 nM
same,Activity,Oryctolagus cuniculus [3],Active
S=C(S)OC1CC2CC1C1CCCC21 (centres undefined),Ki,Carbonic anhydrase 12,835 nM
same,Ki,Carbonic anhydrase 1,63.4 nM
same,Ki,Carbonic anhydrase 9,643 nM
same,Ki,Carbonic anhydrase 2,6.6 nM
S=C(S)OC1CCCCC1,Ki,Carbonic anhydrase 9,78.8 nM
CN(C)CCOC(=S)S,Ki,Carbonic anhydrase 9,760 nM
CCOC(=S)S,Ki,Carbonic anhydrase 9,566 nM
S=C(S)OC1CCCC1,Ki,Carbonic anhydrase 12,74.7 nM
same,Ki,Carbonic anhydrase 1,532 nM
same,Ki,Carbonic anhydrase 9,47.2 nM
same,Ki,Carbonic anhydrase 2,366 nM
CC(C)(C)OC(=O)NCCCCOC(=S)[S-].[K+],Activity,Oryctolagus cuniculus [1],4 mmHg
same,Activity,Oryctolagus cuniculus [2],1 mmHg
same,Ki,Carbonic anhydrase 9,622 nM
same,Activity,Oryctolagus cuniculus [3],Active
CC(C)(C)OC(=O)NCCCCCCOC(=S)S,Ki,Carbonic anhydrase 9,765 nM
N#CNC(=S)S,Ki,Carbonic anhydrase 9,678 nM
S=C(S)SCc1ccccc1,Ki,Carbonic anhydrase 9,7.8 nM
CCN[C@H]1C[C@H](C)S(=O)(=O)c2sc(S(N)(=O)=O)cc21,Activity,Oryctolagus cuniculus [6],inactive
same,Activity,Oryctolagus cuniculus [7],inactive
COC(=S)S,Ki,Carbonic anhydrase 9,631 nM
CCCCCCCCOC(=S)S,Ki,Carbonic anhydrase 9,72.1 nM
CN(C)CCOCCOC(=S)[S-].[K+],Activity,Oryctolagus cuniculus [1],4 mmHg
same,Activity,Oryctolagus cuniculus [2],1 mmHg
same,Ki,Carbonic anhydrase 9,831 nM
same,Activity,Oryctolagus cuniculus [3],Active
CC(C)OC(=S)S,Ki,Carbonic anhydrase 9,531 nM
CC(C)CCOC(=S)S,Ki,Carbonic anhydrase 9,322 nM
S=C(S)OCc1ccccc1,Ki,Carbonic anhydrase 9,8.1 nM
CCCCCOC(=S)S,Ki,Carbonic anhydrase 9,403 nM
S=C([S-])OCCC12CC3CC(CC(C3)C1)C2.[K+],Activity,Oryctolagus cuniculus [1],4 mmHg
same,Activity,Oryctolagus cuniculus [2],1 mmHg
same,Ki,Carbonic anhydrase 9,779 nM
same,Activity,Oryctolagus cuniculus [3],Active
